Data set [1] has as its target Geranylgeranyl transferase type I (Homo sapiens, UniProt P49354+P53609). As to the kind of experiment: In vitro inhibitory activity to reduce the human geranylgeranyl transferase type I (GGPTase-1)-catalyzed incorporation of 3H GGPP (100 nM) into K-Ras-derived peptide. It is filed as functional.
For data set [2], the target named is Protein farnesyltransferase (Rattus norvegicus, UniProt Q02293+Q04631). As to the kind of experiment: In vitro ability to displace radiolabeled FTI from farnesyltransferase in cultured Ha-ras transformed RAT1 cells. The class given is cell-based. The gist of the method:
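Competitive binding in v-Ha-ras transformed RAT1 cells seeded at 200,000 cells/well and cultured 16 h. [125I]-labelled FTI radiotracer diluted to 1 nM in culture medium with test FTI is added to the monolayers. Incubation 4 h at 37 °C, PBS rinse, trypsinization, gamma counting. Nonspecific binding is taken with 1000-fold excess unlabeled FTI.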

Data set [3] addresses Protein farnesyltransferase (Homo sapiens, UniProt P49354+P49356). As to the kind of experiment: In vitro inhibitory activity to reduce the human farnesyltransferase catalyzed incorporation of [3H]FPP into recombinant Ras-CVIM. The class given is functional. The method, boiled down: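 Human FPTase, [3H]FPP incorporated into recombinant Ras-CVIM. Enzyme at 1 nM, or 10 pM for some compounds.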

The nature of data set [4]: Clearance by iv administration in dogs at a dose of 1 mg/kg. The following applies: dog, in vivo.
For data set [5] the following is noted: rat.

These results are taken from ChEMBL document CHEMBL1134760, “Evaluation of amino acid-based linkers in potent macrocyclic inhibitors of farnesyl-protein transferase” (Bioorg Med Chem Lett, 2001).

For the compound `CC[C@H]1NCc2cncn2Cc2ccc(C#N)c(c2)Oc2ccc3cccc(c3c2)NC1=O`, the figures for the IC50 in data set [1], in data set [2] and in data set [3] were 469 nM, 410 nM and 1.2 nM, respectively.

Turning to `N#Cc1ccc2cc1Oc1ccc3cccc(c3c1)NC(=O)[C@@H](Cc1ccccc1)NC(=O)Cc1cncn1C2`, the IC50 (as a rule, the concentration at which inhibition is half-maximal) in data set [1] came to 29 nM; in data set [2] it was 310 nM; in data set [3], 3.5 nM.

Take `N#Cc1ccc2cc1Oc1ccc3cccc(c3c1)N1CCN(CC1=O)Cc1cncn1C2`: in data set [4], the clearance (usually a measure of how efficiently the substance is removed, as volume per time) was found to be 5.1 mL/min/kg. Besides, the half-life – broadly, how long it takes for the measured level to halve – in data set [5] was 1 h.

Consider `CN1CC(=O)Nc2cccc3ccc(cc23)Oc2cc(ccc2C#N)Cn2cncc2C1`, for which the IC50 came out at 2070 nM in data set [1], 196 nM in data set [2] and 5.7 nM in data set [3].

`N#Cc1ccc2cc1Oc1ccc3cccc(c3c1)NC(=O)CNC(=O)Cc1cncn1C2`: the results for the IC50 in data set [1], in data set [2] and in data set [3] were 150 nM, 67 nM and 3.8 nM, respectively.

For `C[C@@H]1NCc2cncn2Cc2ccc(C#N)c(c2)Oc2ccc3cccc(c3c2)NC1=O`, the IC50 in data set [1] worked out at 4820 nM; in data set [2], 248 nM; in data set [3], 11 nM.

Regarding `C[C@@H]1C(=O)Nc2cccc3ccc(cc23)Oc2cc(ccc2C#N)Cn2cncc2CN1Cc1ccccc1`, the IC50 in data set [1] is over 20000 nM; in data set [2], 240 nM; in data set [3] it was 18 nM.

Turning to `CN1CC(=O)N(C)c2cccc3ccc(cc23)Oc2cc(ccc2C#N)Cn2cncc2C1`, the IC50 in data set [1] came to 12800 nM; in data set [2], 13 nM; in data set [3] it was 8.4 nM.

`N#Cc1ccc2cc1Oc1ccc3cccc(c3c1)NC(=O)[C@@H](Cc1cccs1)NCc1cncn1C2`: the IC50 in data set [1] is 72 nM; in data set [2] it was 43 nM; in data set [3], 2.1 nM.

On to `N#Cc1ccc2cc1Oc1ccc3cccc(c3c1)NC(=O)[C@@H](Cc1ccccc1)NCc1cncn1C2`, for which the IC50 in data set [1] worked out at 66 nM; in data set [2] it was 17 nM; in data set [3] it was 0.47 nM.

For `N#Cc1ccc2cc1Oc1ccc3cccc(c3c1)C(=O)NCCNCc1cncn1C2`, the IC50 is 77 nM in data set [1], 7.1 nM in data set [2] and 4.5 nM in data set [3].

In the case of `N#Cc1ccc2cc1Oc1ccc3cccc(c3c1)C(=O)NCCCNCc1cncn1C2`, the results for the IC50 in data set [1], in data set [2] and in data set [3] were 890 nM, 99 nM and 2.3 nM, respectively.

For `C[C@@H]1C(=O)Nc2cccc3ccc(cc23)Oc2cc(ccc2C#N)Cn2cncc2CN1C`, the IC50 in data set [1] is 1220 nM; in data set [2] it was over 100 nM; in data set [3], 7 nM.

As for `CN1C(=O)CNCc2cncn2Cc2ccc(C#N)c(c2)Oc2ccc3cccc1c3c2`, the IC50 in data set [1] worked out at 6720 nM; in data set [2] it was 55 nM; in data set [3], 15 nM.

In the case of `C[C@H]1NC(=O)Cc2cncn2Cc2ccc(C#N)c(c2)Oc2ccc3cccc(c3c2)NC1=O`, the figures for the IC50 in data set [1], in data set [2] and in data set [3] were 50 nM, 258 nM and 3.3 nM, respectively.

Turning to `C[C@H]1NCc2cncn2Cc2ccc(C#N)c(c2)Oc2ccc3cccc(c3c2)N(C)C1=O`, the values for the IC50 in data set [1], in data set [2] and in data set [3] were 3160 nM, 17 nM and 16 nM, respectively.

As to `N#Cc1ccc2cc1Oc1ccc3cccc(c3c1)NC(=O)[C@@H](Cc1cccnc1)NCc1cncn1C2`, the half-inhibitory concentration (IC50) in data set [1] was 147 nM; in data set [2] it was 1310 nM; in data set [3], 1.8 nM.

Turning to `N#Cc1ccc2cc1Oc1ccc3cccc(c3c1)NC(=O)CNCc1cncn1C2`, the IC50 in data set [1] was 675 nM; in data set [2], 37 nM; in data set [3], 4.3 nM.

On to `C[C@@H]1C(=O)N(C)c2cccc3ccc(cc23)Oc2cc(ccc2C#N)Cn2cncc2CN1C`, for which the IC50 was found to be 6760 nM in data set [1] and 15 nM in data set [2].

Take `N#Cc1ccc2cc1Oc1ccc3cccc(c3c1)NC(=O)[C@@H](Cc1ccccc1)N(Cc1ccccc1)Cc1cncn1C2`: the values for the IC50 in data set [1], in data set [2] and in data set [3] were over 20000 nM, 574 nM and 50 nM, respectively.

Consider `CN1Cc2cncn2Cc2ccc(C#N)c(c2)Oc2ccc3cccc(c3c2)NC(=O)[C@H]1Cc1ccccc1`, for which the IC50 came to 350 nM in data set [1], 184 nM in data set [2] and 2.7 nM in data set [3].

`CN1C(=O)CNC(=O)Cc2cncn2Cc2ccc(C#N)c(c2)Oc2ccc3cccc1c3c2`: the results for the IC50 in data set [1], in data set [2] and in data set [3] were 1090 nM, 65 nM and 6.6 nM, respectively.

`C[C@H]1NCc2cncn2Cc2ccc(C#N)c(c2)Oc2ccc3cccc(c3c2)NC1=O`: the IC50 in data set [1] is 313 nM; in data set [2], 23 nM; in data set [3] it was 1.3 nM.

With `N#Cc1ccc2cc1Oc1ccc3cccc(c3c1)C(=O)NCCNC(=O)Cc1cncn1C2`, the IC50 in data set [1] turned out to be 250 nM; in data set [2] it was 409 nM; in data set [3], 2.5 nM.

In the case of `N#Cc1ccc2cc1Oc1ccc3cccc(c3c1)NC(=O)CN(Cc1ccccc1)Cc1cncn1C2`, the IC50 in data set [1] was over 20000 nM; in data set [2] it was 29.6 nM; in data set [3], 2.6 nM.
